pEC50, pIC50: −log10 of the molar value.
Columns and labels:
ERα [1] = target: T1, ERα (Homo sapiens, UniProt P03372); assay: Luciferase reporter assay in Hs578T-ERαLuc cells; assay type: cell-based; details: for luciferase induction in Hs578T-ERαLuc (in words): b31: 10 nM DPN or PPT, 24 hr
T1 sequence (P03372 1-595): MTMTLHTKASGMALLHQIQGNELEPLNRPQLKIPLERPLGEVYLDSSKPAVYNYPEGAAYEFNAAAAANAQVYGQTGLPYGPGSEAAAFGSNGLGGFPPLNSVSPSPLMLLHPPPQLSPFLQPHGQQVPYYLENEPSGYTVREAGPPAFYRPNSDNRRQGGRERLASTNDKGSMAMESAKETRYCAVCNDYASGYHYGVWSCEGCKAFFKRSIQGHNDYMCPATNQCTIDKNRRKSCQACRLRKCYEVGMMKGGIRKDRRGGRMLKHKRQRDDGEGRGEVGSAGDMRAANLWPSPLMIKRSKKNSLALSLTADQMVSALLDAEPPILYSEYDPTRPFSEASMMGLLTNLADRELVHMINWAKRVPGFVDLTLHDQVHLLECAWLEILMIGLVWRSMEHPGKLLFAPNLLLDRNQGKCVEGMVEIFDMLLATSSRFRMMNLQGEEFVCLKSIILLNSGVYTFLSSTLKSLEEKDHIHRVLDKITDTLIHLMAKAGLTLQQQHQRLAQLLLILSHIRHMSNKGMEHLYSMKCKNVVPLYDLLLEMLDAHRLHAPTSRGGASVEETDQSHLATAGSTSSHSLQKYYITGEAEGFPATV

C3 (ERβ target gene) = assay: qPCR of ERβ target gene C3 in Hs578T-ERβ cells; assay type: cell-based; details: 50 ng/mL Dox 48 hr, ligand 24 hr; cosmosiin 1 μM
How it was run: (§1)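 Cells were hormone-depleted for 3 days in phenol red-free DMEM/F12 + 10% charcoal-stripped FBS, split into 5% stripped serum, and induced with 50 ng/mL Dox for 48 hr. They were then treated with Dox plus test compound or 0.1% DMSO vehicle for 24 hr. Total RNA was extracted and assayed by qRT-PCR: ITGA6 in Hs578T-ERα cells, C3 and JAG1 in Hs578T-ERβ cells. There were three biological replicates, with two-tailed t-tests against control.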

ERα/β and ERβ/β dimers = assay: BRET dimerization assays; assay type: cell-based; details: unpublished data
ERβ [2] = target: T2, ERβ (Homo sapiens, UniProt Q92731); assay: Competitive ligand binding assay
T2 sequence (Q92731 whole entry): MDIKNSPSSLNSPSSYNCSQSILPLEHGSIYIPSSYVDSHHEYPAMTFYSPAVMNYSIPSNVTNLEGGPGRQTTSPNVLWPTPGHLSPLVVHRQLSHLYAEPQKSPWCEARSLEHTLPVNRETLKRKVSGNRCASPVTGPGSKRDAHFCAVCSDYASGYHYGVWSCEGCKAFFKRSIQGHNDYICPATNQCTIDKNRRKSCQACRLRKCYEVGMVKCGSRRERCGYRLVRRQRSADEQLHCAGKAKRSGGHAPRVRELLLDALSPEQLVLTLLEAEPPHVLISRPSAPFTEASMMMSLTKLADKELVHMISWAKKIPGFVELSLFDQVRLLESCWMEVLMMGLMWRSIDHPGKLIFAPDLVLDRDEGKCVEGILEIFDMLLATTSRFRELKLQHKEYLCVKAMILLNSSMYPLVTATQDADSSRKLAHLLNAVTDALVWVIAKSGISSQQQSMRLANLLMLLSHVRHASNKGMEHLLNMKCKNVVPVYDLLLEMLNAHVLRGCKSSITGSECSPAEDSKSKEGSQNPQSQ

ITGA6 (ERα target gene) = assay: qPCR of ERα target gene ITGA6 in Hs578T-ERα cells; assay type: cell-based; details: for ITGA6 expression in Hs578T-ERα cells at 1 μM: 1 μM ligand, 24 hr; for ITGA6 expression in Hs578T-ERα cells: ligand 24 hr, DPN 10 nM, liquiritigenin 100 nM
How it was run: as §1

JAG1 (ERβ target gene) = assay: qPCR of ERβ target gene JAG1 in Hs578T-ERβ cells; assay type: cell-based; details: for JAG1 repression in Hs578T-ERβ cells: 50 ng/mL Dox 48 hr, ligand 24 hr; for JAG1 repression compared to E2, DPN or 1 μM liquiritigenin: 100 nM liquiritigenin, 1 μM cosmosiin
How it was run: as §1

ERβ [3] = target: T2, ERβ; assay: Luciferase reporter assay in Hs578T-ERβLuc cells; assay type: cell-based; details: for luciferase induction in Hs578T-ERβLuc (in words): b31: 10 nM DPN or PPT, 24 hr, cosmosiin up to 10 μM
FLuc reporter transcript = assay: RT-PCR of firefly luciferase; assay type: cell-based; details: 1 μM cosmosiin vs 1 nM E2, 4 and 24 hr; both cell lines
ERα [4] = target: T1, ERα; assay: Competitive ligand binding assay; details: read-out: IC50 ERα, unpublished data
ERα [5] = target: T1, ERα; details: concentrations up to 2.5 μM; U2OS, HeLa or WAR5 prostate cancer cells transfected with ERα; cited from earlier work
[6] = cited from earlier work
T47D-KBLuc cells = details: read-out: EC50, T47D-KBLuc cells; approximate; cited from earlier work
ERβ [7] = target: T2, ERβ; assay: pGL4.3xERE reporter in HEK293 cells transfected with full length ERβ; assay type: cell-based; details: 1 nM E2, 24 hr
ERβ [8] = target: T2, ERβ; details: cited from earlier work
ERα [9] = target: T1, ERα; details: cited from earlier work
ERα [10] = target: T1, ERα; details: cited from earlier work; remark: listed apart in the source

Row | Structure (SMILES) | luciferase induction in Hs578T-ERαLuc (in words) (ERα [1]) | C3 expression in Hs578T-ERβ cells (C3 (ERβ target gene)) | ITGA6 expression in Hs578T-ERα cells at 1 μM (ITGA6 (ERα target gene)) | JAG1 repression in Hs578T-ERβ cells (JAG1 (ERβ target gene)) | JAG1 repression compared to E2, DPN or 1 μM liquiritigenin (JAG1 (ERβ target gene)) | luciferase induction in Hs578T-ERβLuc (in words) (ERβ [3]) | ITGA6 expression in Hs578T-ERα cells (ITGA6 (ERα target gene)) | further results
1 | O=c1cc(-c2ccc(O)cc2)oc2cc(O[C@@H]3O[C@H](CO)[C@@H](O)[C@H](O)[C@H]3O)cc(O)c12 [Cosmosiin, apigenin 7-glucoside] | only slightly activated luciferase reporter expression | induced C3 expression at 1 μM, but not to the same extent as E2 | ITGA6 expression was induced | occurred to a similar degree | do not fully repress JAG1 expression | induced luciferase expression to a much greater extent than E2 |  | ER dimer induction (BRET) (ERα/β and ERβ/β dimers): selectively induces ERα/β and ERβ/β dimers; pIC50 (ERβ [2]; read-out: IC50 ERβ, unpublished data): 5.48; higher binding affinity for ERβ (ERβ [2]; unpublished data): 3 fold; luciferase induction with ICI 182,780 co-treatment or without Dox (ERβ [3]; data not shown): did not induce luciferase expression in Dox-treated cells co-treated with ICI 182,780 or cells not treated with Dox; luciferase transcript level compared to E2 (FLuc reporter transcript): did not induce luciferase expression to a greater extent than E2; pIC50 (ERα [4]): 4.80
2 | N#CC(Cc1ccc(O)cc1)c1ccc(O)cc1 (stereo not shown) [DPN, diarylpropionitrile] |  | capable of inducing C3 expression to a comparable level as E2 |  | occurred to a similar degree |  |  | did not fully activate its expression | 
3 | O=C1C[C@@H](c2ccc(O)cc2)Oc2cc(O)ccc21 [Liquiritigenin, liquiritigenin] |  | capable of inducing C3 expression to a comparable level as E2 | ITGA6 expression was induced | occurred to a similar degree | do not fully repress JAG1 expression |  | did not fully activate its expression | activation of ERα in transcriptional assays (ERα [5]): minimal activation of ERα
4 | C=Cc1cc(O)cc2nc(-c3ccc(O)c(F)c3)oc12 [ERB-041] |  |  |  |  |  |  |  | efficacy in rheumatoid arthritis trial [6]: did not improve arthritis symptoms; tolerability in rheumatoid arthritis trial [6]: well tolerated
5 | C[C@]12CC[C@@H]3c4ccc(O)cc4CC[C@H]3[C@@H]1CC[C@@H]2O [E2, 17β-estradiol] |  | up-regulated in Hs578T-ERβ cells |  | occurred to a similar degree |  |  | up-regulated | pEC50 (T47D-KBLuc cells): ~11.52; induction of luciferase, HEK293 + ERβ (ERβ [7]): 15 fold
6 | CCCc1c(-c2ccc(O)cc2)nn(-c2ccc(O)cc2)c1-c1ccc(O)cc1 [PPT, propyl pyrazole triol] | selectively activated luciferase expression in Hs578T-ERαLuc | slightly induced C3 expression compared to DMSO |  | had no effect on JAG1 repression |  | could not induce luciferase expression to the same extent as E2 | up-regulated | induction of estrogen responsive reporter, HEC-1 cells + ERβ (ERβ [8]): unable to induce an estrogen responsive reporter; pEC50 (ERα [1]): 10.80; selectivity for ERα (EC50 comparison) (ERα [1]; Hs578T-ERαLuc vs Hs578T-ERβLuc): ~1000 fold; higher binding affinity for ERα compared to ERβ (ERα [9]): 400 fold; induction of estrogen responsive reporter, HELN-ERα cells (ERα [10]): unable to induce an estrogen responsive reporter; pEC50 (ERβ [3]): 7.59; concentrations at which reporter is activated in Hs578T-ERβLuc (ERβ [3]): greater than 100 nM
